The record followed here is paper PMC9929485 (International Journal for Parasitology: Drugs and Drug …, 2023).

For data set [1], the system named is T. gondii tachyzoites. In words: Anti-proliferation activity by qPCR. Type of data set: cell-based, Toxoplasma gondii RH strain. An outline of the steps: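 Vero monolayers in 6-well plates were infected with 2 × 10^5 tachyzoites per well. After 8 h, test compound (0.625–10.0 μM) or azithromycin was added in DMEM with 1% FBS for 24 h, with a drug-free negative control. Total DNA was extracted and the 529 bp repeat quantified by qPCR. EC50 and therapeutic index were calculated. Values are mean ± SD of at least three independent experiments.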
A general note: Real-time PCR tracks product formation cycle by cycle.

For data set [2], the system named is T. gondii tachyzoites. Briefly: Anti-invasion assessment by qPCR. It counts as cell-based, Toxoplasma gondii RH strain. An outline of the steps:
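Vero monolayers were preincubated with 0.625–10.0 μM test compound in DMEM with 1% FBS. Controls were 11.5 μM azithromycin (positive) and no drug (negative). Then 2 × 10^6 fresh tachyzoites were added per well for 2 h. Cells were washed twice with DPBS and kept in DMEM for 24 h. DNA was extracted and the T. gondii 529 bp repeat quantified by qPCR. Inhibition rate is relative to untreated control, from triplicate independent experiments.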

Data set [3] concerns T. gondii tachyzoites. In words: ROS production assay. Type of data set: cell-based, Toxoplasma gondii RH strain. Conditions: 1 or 5 μM, dose-dependent. The procedure, abridged:
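Infected Vero cultures were treated with 1 or 5 μM test compound or left untreated. Then 2 × 10^6 tachyzoites were isolated and PBS-washed. They were loaded with 7.5 μM CMH2DCFDA for 10 min, washed three times and resuspended in PBS. Fluorescence was read at excitation 488 nm and emission 525 nm. Triplicate experiments.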

Data set [4] in a line: Cytotoxicity assay. It counts as cell-based. The following applies: African green monkey, Vero cells. An outline of the steps: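 Vero cells were seeded at 1 × 10^4 per well, grown to monolayer, then exposed for 24 h to 0.78125–100 μM test compound in DMEM with 1% FBS (DMSO <1% v/v), with an untreated control. Viability was read by CCK-8 (1 h, absorbance 450 nm). Survival % = (treated − blank)/(control − blank) × 100. Triplicate independent experiments.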

Data set [5] has as its system T. gondii tachyzoites in Vero cells. In words: Transmission electron microscopy. Type of data set: cell-based, Toxoplasma gondii RH strain. Conditions: 5 μM. An outline of the steps:
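Vero cells in T25 flasks were infected with 2 × 10^6 tachyzoites for 8 h, then cultured with 5 μM test compound for 8 or 24 h. Cells were detached with TrypLE (2 min), PBS-washed and fixed in 2.5% glutaraldehyde (4 °C, 12 h). Post-fixation used 1% osmium in the dark for 1.5 h. Samples were dehydrated through alcohol and acetone and embedded in Epon. Ultrathin sections were stained with uranyl acetate/lead citrate and examined by TEM.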

Data set [6] deals with T. gondii tachyzoites. In words: In vivo activity against T. gondii in infected mice. Also noted: species or system Toxoplasma gondii RH strain in BALB/c mouse. The following applies: 20 mg/kg intraperitoneal once a day for 7 days, P ≤ 0.05. An outline of the steps:
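BALB/c mice were infected ip with 1 × 10^3 RH tachyzoites. Treatment started 4 h later, ip once daily for 7 days: test compound 20 mg/kg·bw, azithromycin 50 mg/kg·bw (positive control) or PBS. One mL of ascites was aspirated, washed and centrifuged, and DNA extracted. Parasites were quantified by PCR against a standard curve of serially diluted RH tachyzoite DNA (3.00 × 10^6 to 3.00 × 10^3/mL).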

The test system of data set [7] is T. gondii tachyzoites. Briefly: ATP level in tachyzoites. It counts as cell-based, Toxoplasma gondii RH strain. Conditions: 1 or 5 μM, 8 or 24 h, P ≤ 0.05. An outline of the steps: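 Infected Vero cultures were exposed to 1 or 5 μM test compound in DMEM for 8 or 24 h. Tachyzoites were then isolated, purified and lysed, and ATP was measured and expressed as μmol/L. Three independent experiments were run.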

The nature of data set [8]: Safety assay in mice. Type of data set: in vivo, mouse. The following applies: 5, 10 or 20 mg/kg intraperitoneal, over 7 days. An outline of the steps: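 BALB/c mice received test compound ip once daily for 7 days at 5, 10 or 20 mg/kg. It was formulated at 2 mg/mL in saline with 10% ethanol and 10% Cremophor EL. Controls received solvent alone or PBS. Clinical toxicity was monitored during dosing and for a further 23 days.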

The test system of data set [9] is T. gondii tachyzoites in Vero cells. Briefly: Plaque assay. Type of data set: cell-based, Toxoplasma gondii RH strain. An outline of the steps:
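Proliferation arm: Vero monolayers were infected with 2 × 10^4 tachyzoites per well for 8 h, then given 0.625–10.0 μM test compound in DMEM with 1% FBS for 24 h. Invasion arm: tachyzoites were pre-exposed to compound, then allowed to infect Vero cells for 2 h. Drug-free controls were included. After 48, 72 or 96 h, cells were PBS-washed, fixed in 4% paraformaldehyde and stained with crystal violet for 10 min. PVs per field and parasites per PV were counted in ≥20 random fields per well (40× objective).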

Data set [10] is described as follows: Pharmacokinetics in mouse plasma. It counts as in vivo. The following applies: female, BALB/c, ip, 20 mg/kg. The procedure, abridged:
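Test compound was formulated at 2 mg/mL in saline with 10% ethanol and 10% Cremophor EL. It was given ip at 20 mg/kg to 9 female BALB/c mice. Blood was sampled at 0, 0.083, 0.25, 0.5, 1, 2, 4, 8, 12 and 24 h and centrifuged at 3000 rpm for 10 min; plasma was stored at −20 °C. The PK model was selected by minimum AIC. Parameters are mean ± SD (n = 3).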

Data set [11] relates to T. gondii tachyzoites. Briefly: Mitochondrial membrane potential. Type of data set: cell-based, Toxoplasma gondii RH strain. Conditions: 1 or 5 μM, 8 or 24 h, P ≤ 0.05. The procedure, abridged:
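Tachyzoites inside Vero monolayers were treated with 1 or 5 μM test compound in DMEM for 8 or 24 h. After a PBS wash, cultures were stained with 50 nM MitoTracker Red CMXRos for 20 min. Fluorescence was read on a microplate reader. Triplicate experiments.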

`CC[C@H]1OC(=O)[C@H](C)[C@@H](O[C@H]2C[C@@](C)(OC)[C@@H](O)[C@H](C)O2)[C@H](C)[C@@H](O[C@@H]2O[C@H](C)C[C@H](N(C)C)[C@H]2O)[C@](C)(O)C[C@@H](C)CN(C)[C@H](C)[C@@H](O)[C@]1(C)O` [azithromycin]: the “inhibition rate on intracellular proliferation of T. gondii tachyzoites” value in data set [1] (positive control drug, 24 h, qPCR) was found to be 37.50%. Further, in data set [2] (Toxoplasma gondii, read-out: anti-invasion inhibition rate), the inhibition at 11.5 µM is 54%.

For the molecule `CCCCCCCc1cc(O)c2ccccc2[n+]1[O-]` [HQNO, 2-Heptyl-4-hydroxyquinoline N-oxide], the “T. gondii tachyzoite intracellular proliferation vs control” value in data set [1] (0.625–10 μM, concentration-dependent, P ≤ 0.05) is recorded as “significantly (P ≤ 0.05) inhibited”. For the same molecule, the “T. gondii invasion vs control” value in data set [2] (0.625–10 μM, P ≤ 0.05) is on record as “significantly inhibited”. Also, the “ROS levels in T. gondii vs control” value in data set [3] is reported as “increase”. This molecule yielded an IC50 at 24 h in [4] of 33.4 µM. For the same molecule, the “ultrastructure of T. gondii mitochondria (TEM)” value in [5] (8 h) is “swollen”. In data set [5] (24 h), the “ultrastructure of T. gondii (TEM)” value was “parasite death”. For the same molecule, the “effect on mitochondria of host cells around PVs (TEM)” value in data set [5] (Vero host cells) is given as “does not affect”. Further, the “parasite burden in mouse peritoneum” value in data set [6] is “significantly decreased”. Also, the “ATP levels in parasites vs control” value in data set [7] is reported as “significant dose-dependent decreases”. Also, the “clinical toxicity in mice” value in [8] was “no obvious clinical toxicity”. Further, the “tachyzoite growth (plaques formed)” value in data set [9] (0.625–10 μM, after 6 days of incubation) was “dose-dependent inhibition”. Further, the “average number of tachyzoites within the PVs” value in data set [9] (P ≤ 0.05) is “decreased”. The “invasion and proliferation ability of T. gondii (plaque)” value in [9] (after 48 h, 72 h, 96 h of incubation, P ≤ 0.05) was “significantly reduced”. Also, the “PV number vs control” value in data set [9] (pre- and post-infection, P ≤ 0.05) is reported as “decreased significantly”. In [10], the AUC(0-inf) is 3880 ± 308 ng·h/mL, the AUC(0-t) turned out to be 3860 ± 301 ng·h/mL, the MRT inf worked out at 1.62 ± 0.464 h and the MRT last stood at 1.56 ± 0.446 h. Moreover, in [10], the Tmax was 4.98 min, the half-life is 1.43 ± 0.393 h and the k el is 0.000135 s⁻¹. Besides, the “ΔΨm in parasites vs control” value in data set [11] is listed as “significant dose-dependent decreases”.

What is called inhibition is the drop in the measured response relative to a control, in per cent. As usually defined, the IC50 is the concentration that inhibits the measured activity by half. Low readings indicate inhibition by little substance, high ones a need for much substance. A word on the AUC(0-inf): it is the area under the concentration-time curve extrapolated to infinity. A lower AUC(0-inf) goes with low exposure. Usually AUC(0-t) stands for the area under the concentration-time curve up to a stated or last time point. In general, MRT inf refers to the average time that molecules of a dose stay in the body. By MRT last is commonly meant a mean duration of stay, worked out from the concentration-time curve. Broadly, the Tmax is the time at which the peak concentration occurs. By half-life is commonly meant the time needed for the level to fall by half in the phase considered. A high value points to slow loss.
